# Data reported in PubChem BioAssay.
# Some of the results follow. The source made the active and inactive calls.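 Rule for the calls, unless noted: active = mean duplicate activation above the buffer control mean plus 5 SD of those controls; inactive = the rest.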
# Legend:
# [1] = target: T1, Potassium voltage-gated channel subfamily E member 1 (Homo sapiens) + Potassium voltage-gated channel subfamily KQT member 1 (Homo sapiens) (UniProt P15382+P51787); test: KCNQ1-E1 channel activation – thallium flux, CHO-K1 KCNQ1/E1 cells, selectivity assay for KCNQ1 potentiator project, confirmation (AID 493186); settings: FluxOR thallium flux, at 10 µM; hits give high values;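 for activation: 0% = assay buffer control and 100% = R-L3 activator control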
# How it was run: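 Test system: CHO-K1 cells with KCNQ1/E1. Times: 90-min dye loading then 20-min compound exposure, both at room temperature. Measured by: kinetic FluxOR thallium-flux fluorescence, 10 s baseline plus 110 s after stimulus. Repeats: duplicate wells per compound.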
# [2] = nonspecific activity in CHO-K1 cells without KCNQ1 – parental CHO cells, Tl flux, counter-screen for KCNQ1 inhibitor project (AID 588366;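 active = mean of duplicate thallium-flux fluorescence ratios in parental host cells more than 5 SD below the buffer control mean, cut at about 0.38 in these data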;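 note: ratio is peak minus minimum fluorescence divided by baseline fluorescence; actives read low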); settings: parental CHO-K1, FluxOR thallium flux fluorescence ratio; at 10 µM; hits give low values; zero means no signal rise above baseline
# How it was run: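 Assay system – untransfected parental CHO-K1 cells · Technique – kinetic Tl+ flux fluorescence with FluxOR dye · Timing – FluxOR dye loading 90 min, compound exposure 20 min, room temperature · Replication – duplicate measurements per compound · Also added – K+/Tl+ depolarizing stimulus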
# [3] = target: Potassium voltage-gated channel subfamily KQT member 2 (Rattus norvegicus) (UniProt O88943); test: block of rat KCNQ2 potassium channel – cell-based, selectivity assay for KCNQ1 inhibitor project (AID 651746;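 active = mean percent inhibition of the KCNQ2 thallium signal more than 5 SD above the buffer-only control wells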); settings: KCNQ2 cells, FluxOR thallium flux fluorescence, at 10 µM; hits give high values
# [4] = target: T1, Potassium voltage-gated channel subfamily E member 1 (Homo sapiens) + Potassium voltage-gated channel subfamily KQT member 1 (Homo sapiens); test: block of human IKs channel complex – CHO-K1 cells, thallium flux, FluxOR, selectivity assay for KCNQ1 inhibitor project (AID 652147;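 active = mean percent inhibition of duplicate wells above the buffer-only control mean plus 3 SD of those controls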); settings: KCNQ1/KCNE1 cells, FluxOR thallium flux fluorescence, at 10 µM; hits give high values
# How it was run: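 System: cells expressing KCNQ1/KCNE1 channels; timing: 20 min compound pre-incubation at room temperature; technique: FluxOR thallium influx fluorescence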
# T1 sequence (P51787 whole entry, looked up): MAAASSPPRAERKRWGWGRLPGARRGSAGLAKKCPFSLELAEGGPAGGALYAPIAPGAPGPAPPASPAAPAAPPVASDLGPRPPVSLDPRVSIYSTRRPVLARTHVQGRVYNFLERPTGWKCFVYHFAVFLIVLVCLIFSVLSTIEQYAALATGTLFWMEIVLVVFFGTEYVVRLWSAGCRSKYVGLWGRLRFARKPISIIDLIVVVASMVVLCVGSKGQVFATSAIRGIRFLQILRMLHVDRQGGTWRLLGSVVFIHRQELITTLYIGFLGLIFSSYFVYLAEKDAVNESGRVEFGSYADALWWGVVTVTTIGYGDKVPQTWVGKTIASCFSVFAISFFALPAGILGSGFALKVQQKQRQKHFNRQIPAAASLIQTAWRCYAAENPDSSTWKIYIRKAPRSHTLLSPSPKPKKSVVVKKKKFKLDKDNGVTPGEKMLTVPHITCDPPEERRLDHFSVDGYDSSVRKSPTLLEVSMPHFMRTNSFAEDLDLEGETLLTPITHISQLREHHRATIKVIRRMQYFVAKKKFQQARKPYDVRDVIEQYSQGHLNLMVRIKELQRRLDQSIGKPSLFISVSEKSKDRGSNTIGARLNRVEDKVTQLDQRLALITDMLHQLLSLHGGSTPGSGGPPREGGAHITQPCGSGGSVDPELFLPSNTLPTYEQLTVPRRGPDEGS
# Chain of Potassium voltage-gated channel subfamily KQT member 2 (Rattus norvegicus) (O88943 whole entry, looked up): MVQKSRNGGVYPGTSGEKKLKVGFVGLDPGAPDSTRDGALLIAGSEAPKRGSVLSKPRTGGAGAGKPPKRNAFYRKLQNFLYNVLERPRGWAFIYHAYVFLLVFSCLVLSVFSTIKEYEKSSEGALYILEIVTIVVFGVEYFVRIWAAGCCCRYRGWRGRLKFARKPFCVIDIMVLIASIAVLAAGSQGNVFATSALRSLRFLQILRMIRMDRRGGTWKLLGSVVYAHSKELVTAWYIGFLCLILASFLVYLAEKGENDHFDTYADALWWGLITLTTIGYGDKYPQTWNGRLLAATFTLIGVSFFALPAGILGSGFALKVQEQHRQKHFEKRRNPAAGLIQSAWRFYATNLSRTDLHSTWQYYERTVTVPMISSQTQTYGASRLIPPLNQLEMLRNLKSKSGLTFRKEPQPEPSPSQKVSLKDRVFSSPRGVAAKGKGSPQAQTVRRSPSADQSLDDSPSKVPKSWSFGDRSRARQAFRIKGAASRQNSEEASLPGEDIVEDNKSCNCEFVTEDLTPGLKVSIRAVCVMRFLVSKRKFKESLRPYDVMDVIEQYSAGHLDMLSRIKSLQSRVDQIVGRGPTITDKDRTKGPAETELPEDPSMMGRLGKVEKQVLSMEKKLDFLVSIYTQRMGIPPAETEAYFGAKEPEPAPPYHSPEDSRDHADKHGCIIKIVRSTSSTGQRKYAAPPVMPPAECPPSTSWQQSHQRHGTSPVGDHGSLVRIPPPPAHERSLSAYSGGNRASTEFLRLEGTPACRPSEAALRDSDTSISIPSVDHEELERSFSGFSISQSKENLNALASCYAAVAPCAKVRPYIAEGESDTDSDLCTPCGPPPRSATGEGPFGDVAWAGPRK
smiles,measurement,setting,value
Cc1ccc(OCC(=O)NNC(=S)NC(=O)C(C)(C)C)c(Br)c1,outcome,[1],inactive
COc1ccc(C(=O)NNC(=S)NC(=O)c2ccccc2)cc1,activation,[1],20.5% (active)
Cc1onc(-c2ccccc2)c1C(=O)NNC(=S)NC(=O)c1ccc(Cl)cc1Cl,outcome,[1],inactive
Cc1cccc(C(=O)NC(=S)NNC(=O)c2ccccc2Cl)c1,outcome,[1],inactive
COc1ccc(C(=O)NC(=S)NNC(=O)c2cccc(C)c2)cc1,activation,[1],31.9% (active)
Cc1ccccc1C(=O)NNC(=S)NC(=O)c1ccc(Cl)cc1Cl,activation,[1],19.9% (active)
Cc1cccc(C(=O)NNC(=S)NC(=O)c2ccccc2)c1,activation,[1],46.6% (active)
CCN1/C(=C\c2ccc3ccccc3[n+]2CC)Sc2cc(C)ccc21,fluorescence ratio (Tl flux),[2],0.043 (active)
same,outcome,[3],inactive
same,outcome,[4],inactive
CCCCC(=O)NNC(=S)NC(=O)C(c1ccccc1)c1ccccc1,outcome,[1],inactive
NC(=Nc1ccccc1)Nc1ccccc1,outcome,[1],inactive
CC1CN(C(=O)c2ccc(NS(=O)(=O)c3ccc(C(C)(C)C)cc3)cc2)CC(C)O1 (configuration not stated),outcome,[1],inactive
CC(C)(C)C(=O)NC(=S)NNC(=O)C(c1ccccc1)c1ccccc1,outcome,[1],inactive
Cc1onc(-c2ccccc2)c1C(=O)NNC(=S)NC(=O)c1ccc(F)cc1,outcome,[1],inactive
CC(Oc1ccc(Cl)cc1)C(=O)NNC(=S)NC(=O)c1ccco1 (configuration not stated),activation,[1],13.8% (active)
Cc1onc(-c2ccccc2)c1C(=O)NNC(=S)NC(=O)c1ccc(Br)cc1,outcome,[1],inactive
